Data taken from ChEMBL document CHEMBL1144053, “Six triterpenoid saponins from Mmaesa laxiflora” (J Nat Prod, 1999).
Active and inactive are the calls of the source. The calls are words filed in the database; no cut-off is given here.

How the values were obtained:
[1] = system: A549; test: Cytotoxicity against human A549 cells by MTT assay; format: functional, cell-based
Summary of the method: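 A-549 cells from NCI; standard MTT-based colorimetric cytotoxicity assay.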

[2] = Inhibition of tubulin polymerization at 10 mg/mL by tubulin assembly assay; design: scale not given: the % may be the effect or the level left
Summary of the method: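 Test compound added to cold (6 °C) tubulin solution; assembly started by shifting the temperature from 6 to 37 °C. Turbidity followed over time, with polymerization rate taken from the slope of the turbidity increase.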

[3] = Inhibition of tubulin polymerization at 1 ug/mL by tubulin assembly assay; design: scale not given: the % may be the effect or the level left
Summary of the method: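 Compound added to cold (6 °C) tubulin solution; assembly started by a temperature shift from 6 to 37 °C. Turbidity followed over time, with polymerization rate taken as the slope of the turbidity increase.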

Row | SMILES | Activity [1] | Activity [2] | Activity [3]
1 | C/C=C(\C)C(=O)O[C@H]1CC(C)(C)C[C@H]2C3=CC[C@@H]4[C@@]5(C)CC[C@H](O[C@@H]6O[C@H](C(=O)O)[C@@H](O)[C@H](O[C@@H]7O[C@H](CO)[C@H](O)[C@H](O)[C@H]7O[C@@H]7O[C@@H](C)[C@H](O)[C@@H](O)[C@H]7O[C@@H]7O[C@@H](C)[C@H](O)[C@@H](O)[C@H]7O)[C@H]6O[C@@H]6O[C@H](CO)[C@H](O)[C@H](O)[C@H]6O)C(C)(C)[C@@H]5CC[C@@]4(C)[C@]3(C)C[C@@H](O)[C@@]12CO | inactive | 41% | 
2 | CCC/C=C\C(=O)O[C@H]1CC(C)(C)C[C@H]2C3=CC[C@@H]4[C@@]5(C)CC[C@H](O[C@@H]6O[C@H](C(=O)O)[C@@H](O)[C@H](O[C@@H]7O[C@H](CO)[C@H](O)[C@H](O)[C@H]7O[C@@H]7O[C@@H](C)[C@H](O)[C@@H](O)[C@H]7O[C@@H]7O[C@@H](C)[C@H](O)[C@@H](O)[C@H]7O)[C@H]6O[C@@H]6O[C@H](CO)[C@H](O)[C@H](O)[C@H]6O)C(C)(C)[C@@H]5CC[C@@]4(C)[C@]3(C)C[C@@H](O)[C@@]12CO | inactive | 41% | 
3 | C/C=C(\C)C(=O)O[C@H]1CC(C)(C)C[C@H]2C3=CC[C@@H]4[C@@]5(C)CC[C@H](O[C@@H]6O[C@H](C(=O)O)[C@@H](O)[C@H](O[C@@H]7O[C@H](CO)[C@H](O)[C@H](O)[C@H]7O[C@@H]7O[C@@H](C)[C@H](O)[C@@H](O)[C@H]7O[C@@H]7O[C@@H](C)[C@H](O)[C@@H](O)[C@H]7O)[C@H]6O[C@@H]6O[C@H](CO)[C@H](O)[C@H](O)[C@H]6O)C(C)(C)[C@@H]5CC[C@@]4(C)[C@]3(C)C[C@@H](OC(C)=O)[C@@]12CO | inactive | 41% | 
4 | COc1cc2c(c(OC)c1OC)-c1ccc(OC)c(=O)cc1[C@@H](NC(C)=O)CC2 |  |  | 50%
5 | CCC/C=C\C(=O)O[C@H]1CC(C)(C)C[C@H]2C3=CC[C@@H]4[C@@]5(C)CC[C@H](O[C@@H]6O[C@H](C(=O)O)[C@@H](O)[C@H](O[C@@H]7O[C@H](CO)[C@H](O)[C@H](O)[C@H]7O[C@@H]7O[C@@H](C)[C@H](O)[C@@H](O)[C@H]7O[C@@H]7O[C@@H](C)[C@H](O)[C@@H](O)[C@H]7O)[C@H]6O[C@@H]6O[C@H](CO)[C@@H](O)[C@H](O)[C@H]6O)C(C)(C)[C@@H]5CC[C@@]4(C)[C@]3(C)C[C@@H](O)[C@@]12CO | inactive | 41% | 
6 | C/C=C(\C)C(=O)O[C@H]1CC(C)(C)C[C@H]2C3=CC[C@@H]4[C@@]5(C)CC[C@H](O[C@@H]6O[C@H](C(=O)O)[C@@H](O)[C@H](O[C@@H]7O[C@H](CO)[C@H](O)[C@H](O)[C@H]7O[C@@H]7O[C@@H](C)[C@H](O)[C@@H](O)[C@H]7O[C@@H]7O[C@@H](C)[C@H](O)[C@@H](O)[C@H]7O)[C@H]6O[C@@H]6O[C@H](CO)[C@@H](O)[C@H](O)[C@H]6O)C(C)(C)[C@@H]5CC[C@@]4(C)[C@]3(C)C[C@@H](OC(C)=O)[C@@]12CO | inactive | 41% | 
7 | C/C=C(\C)C(=O)O[C@H]1CC(C)(C)C[C@H]2C3=CC[C@@H]4[C@@]5(C)CC[C@H](O[C@@H]6O[C@H](C(=O)O)[C@@H](O)[C@H](O[C@@H]7O[C@H](CO)[C@H](O)[C@H](O)[C@H]7O[C@@H]7O[C@@H](C)[C@H](O)[C@@H](O)[C@H]7O[C@@H]7O[C@@H](C)[C@H](O)[C@@H](O)[C@H]7O)[C@H]6O[C@@H]6O[C@H](CO)[C@@H](O)[C@H](O)[C@H]6O)C(C)(C)[C@@H]5CC[C@@]4(C)[C@]3(C)C[C@@H](O)[C@@]12CO | inactive | 41% | 
